Results reported in ChEMBL document CHEMBL1152481, “Synthesis of 2-(4-substitutedmethylpiperazin-1-yl)-N-(3,4-dihydro-3-oxo-2H-benzo[b][1,4]oxazin-7-yl)acetamides and their positive inotropic evaluation” (2009).
Calls of active or inactive are those of the source. The calls are words filed in the database; no cut-off is given here.

What was measured:
Oryctolagus cuniculus [1] = species on record: Oryctolagus cuniculus; assay: Negative inotropic activity in perfused rabbit left atrium assessed as stroke volume at 10 uM; type: functional, tissue-based; conditions: Cardiac atrium
Method in brief: (§1)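 Field-stimulated at a fixed 1.5 Hz, 60 min stabilization. Single dose, DMSO-dissolved and buffer-diluted, applied after a control circulation; 12-min circulations. Stroke volume read from the cannula water column at end diastole every 2 min, reported as mean % increase.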

[2] = Positive inotropic activity in perfused rabbit left atrium assessed as increase in stroke volume at 10 uM; type: functional, Oryctolagus cuniculus, Cardiac atrium; method in brief: as §1
Oryctolagus cuniculus [3] = species on record: Oryctolagus cuniculus; assay: Positive inotropic activity in perfused rabbit left atrium assessed as increase in stroke volume at 10 uM/L; type: functional, tissue-based; conditions: Cardiac atrium, TDE = time-dependent effect; method in brief: as §1
[4] = Chronotropic effect in perfused rabbit left atrium assessed as heart rate at 10 uM by electrocardiogram analysis (Rvb= 152.20 +/- 0.42 Hz); type: functional, Oryctolagus cuniculus, Cardiac atrium
[5] = Chronotropic effect in perfused rabbit left atrium assessed as heart rate at 10 uM by electrocardiogram analysis (Rvb= 146.80 +/- 0.09 Hz); type: functional, Oryctolagus cuniculus, Cardiac atrium

Row | SMILES | Activity (Oryctolagus cuniculus [1]) | Activity [2] [%] | further results
1 | O=C(CN1CCN(Cc2ccc3cc(OCc4ccccc4)ccc3c2)CC1)Nc1ccc2c(c1)OCC(=O)N2 | Active |  | 
2 | O=C(CN1CCN(Cc2cccc(Cl)c2)CC1)Nc1ccc2c(c1)OCC(=O)N2 | Active |  | 
3 | O=C(CN1CCN(Cc2c(Cl)cccc2Cl)CC1)Nc1ccc2c(c1)OCC(=O)N2 | Active |  | 
4 | O=C(CN1CCN(Cc2ccc3c(c2)OCO3)CC1)Nc1ccc2c(c1)OCC(=O)N2 | Active |  | 
5 | Cc1[nH]c(=O)c(C#N)cc1-c1ccncc1 [MILRINONE] |  | 1.67 | 
6 | Cc1ccc(COc2ccc3cc(CN4CCN(CC(=O)Nc5ccc6c(c5)OCC(=O)N6)CC4)ccc3c2)cc1 | Active |  | 
7 | O=C(CN1CCN(Cc2ccc(F)cc2)CC1)Nc1ccc2c(c1)OCC(=O)N2 | Active |  | 
8 | O=C(CN1CCN(Cc2ccc(Cl)cc2)CC1)Nc1ccc2c(c1)OCC(=O)N2 | Active |  | 
9 | Cc1ccc(CN2CCN(CC(=O)Nc3ccc4c(c3)OCC(=O)N4)CC2)cc1 |  | 5.09 | Activity (Oryctolagus cuniculus [3]): tde; Activity [4]: 142.2 Hz
10 | O=C(CN1CCN(Cc2ccc3cc(OCc4cccc(Cl)c4)ccc3c2)CC1)Nc1ccc2c(c1)OCC(=O)N2 | Active |  | 
11 | COc1ccc(COc2ccc3cc(CN4CCN(CC(=O)Nc5ccc6c(c5)OCC(=O)N6)CC4)ccc3c2)cc1 | Active |  | 
12 | O=C(CN1CCN(Cc2ccccc2)CC1)Nc1ccc2c(c1)OCC(=O)N2 | Active |  | 
13 | O=C(CN1CCN(Cc2ccccc2Br)CC1)Nc1ccc2c(c1)OCC(=O)N2 |  | 1.43 | 
14 | COc1cccc(CN2CCN(CC(=O)Nc3ccc4c(c3)OCC(=O)N4)CC2)c1 |  | 3.23 | 
15 | O=C(CN1CCN(Cc2ccccc2F)CC1)Nc1ccc2c(c1)OCC(=O)N2 |  | 4.29 | Activity [5]: 139.1 Hz; Activity (Oryctolagus cuniculus [3]): tde
16 | COc1ccc(CN2CCN(CC(=O)Nc3ccc4c(c3)OCC(=O)N4)CC2)cc1 | Active |  | 
